Test results reported in ChEMBL document CHEMBL4699408, “Synthesis and evaluation of anticancer activity of new 9-acridinyl amino acid derivatives” (RSC Med Chem, 2020).
Calls of active or inactive are those of the source. The rule behind the calls is not given here.

Tests used:
[1] = test system: A549; assay: Induction of apoptosis in human A549 cells assessed as early apoptotic cells at IC50 concentration after 48 hrs by annexin V-FITC/propidium iodide staining based flow cytometry (reference value: 0.9 %); type: functional
[2] = test system: MRC5; assay: Cytotoxicity against human MRC5 cells assessed as reduction in cell viability incubated for 72 hrs by MTT assay; type: cell-based; settings: MRC5, 72 h
[3] = test system: A549; assay: Cell cycle arrest in human A549 cells assessed as accumulation in G2/M phase at IC50 concentration incubated for 48 hrs by RNaseA/propidium iodide staining based flow cytometry (reference value: 11 %); type: functional
[4] = test system: K562; assay: Cytotoxicity against human K562 cells assessed as reduction in cell viability incubated for 72 hrs by MTT assay; type: functional, cell-based; settings: K562, 72 h
[5] = Cytotoxicity against unstimulated human blood Leucocytes assessed as cell viability at 6.25 to 100 uM incubated for 24 to 72 hrs by MTT assay; settings: leucocyte
[6] = test system: A549; assay: Cytotoxicity against human A549 cells assessed as reduction in cell viability incubated for 72 hrs by MTT assay; type: functional, cell-based; settings: A549, 72 h
[7] = test system: A549; assay: Induction of apoptosis in human A549 cells assessed as late apoptotic cells at IC50 concentration after 48 hrs by annexin V-FITC/propidium iodide staining based flow cytometry (reference value: 0.7 %); type: functional
[8] = test system: A549; assay: Inhibition of colony formation in human A549 cells at IC50 concentration incubated for 48 hrs followed by cell washing and measured after 10 days by crystal violet staining based assay relative to control; type: functional
[9] = test system: A549; assay: Cell cycle arrest in human A549 cells assessed as accumulation in G2/M phase at IC50 concentration incubated for 24 hrs by RNaseA/propidium iodide staining based flow cytometry (reference value: 9 %); type: functional
[10] = test system: DNA; assay: Binding affinity to DNA isolated from human A549 cells assessed as intercalating activity at 100 uM after 1 hr by electrophoretic mobility shift assay
How it was run: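 Genomic DNA isolated from A549 cells (proteinase K/SDS lysis, salt precipitation, ethanol precipitation); 0.5 μg DNA incubated 1 h at room temperature with 100 μM compound in 5 mM Tris-HCl/50 mM NaCl buffer; run on 0.8% agarose gel 4 h at 30 V, GelRed stained; binding read as shift in DNA mobility.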

[11] = target: DNA topoisomerase 2-alpha (Homo sapiens, UniProt P11388); assay: Inhibition of human topoisomerase 2alpha using supercoiled pNO1 plasmid DNA as substrate incubated for 30 mins by fluorescence based microplate reader analysis
[12] = test system: A549; assay: Cell cycle arrest in human A549 cells assessed as accumulation in SubG1 phase by measuring late apoptotic cells with fragmented DNA content at IC50 concentration incubated for 48 hrs by RNaseA/propidium iodide staining based flow cytometry; type: functional
[13] = test system: A549; assay: Cell cycle arrest in human A549 cells assessed as accumulation in S phase at IC50 concentration incubated for 24 hrs by RNaseA/propidium iodide staining based flow cytometry; type: functional
[14] = test system: A549; assay: Induction of cell cycle arrest in human A549 cells assessed as effect on cell cycle distribution at IC50 concentration incubated for 24 to 48 hrs by RNaseA/propidium iodide staining based flow cytometry; type: functional; settings: time hrs 24-48

DNA topoisomerase 2-alpha, sequence (P11388 whole entry, the tested form may be a part): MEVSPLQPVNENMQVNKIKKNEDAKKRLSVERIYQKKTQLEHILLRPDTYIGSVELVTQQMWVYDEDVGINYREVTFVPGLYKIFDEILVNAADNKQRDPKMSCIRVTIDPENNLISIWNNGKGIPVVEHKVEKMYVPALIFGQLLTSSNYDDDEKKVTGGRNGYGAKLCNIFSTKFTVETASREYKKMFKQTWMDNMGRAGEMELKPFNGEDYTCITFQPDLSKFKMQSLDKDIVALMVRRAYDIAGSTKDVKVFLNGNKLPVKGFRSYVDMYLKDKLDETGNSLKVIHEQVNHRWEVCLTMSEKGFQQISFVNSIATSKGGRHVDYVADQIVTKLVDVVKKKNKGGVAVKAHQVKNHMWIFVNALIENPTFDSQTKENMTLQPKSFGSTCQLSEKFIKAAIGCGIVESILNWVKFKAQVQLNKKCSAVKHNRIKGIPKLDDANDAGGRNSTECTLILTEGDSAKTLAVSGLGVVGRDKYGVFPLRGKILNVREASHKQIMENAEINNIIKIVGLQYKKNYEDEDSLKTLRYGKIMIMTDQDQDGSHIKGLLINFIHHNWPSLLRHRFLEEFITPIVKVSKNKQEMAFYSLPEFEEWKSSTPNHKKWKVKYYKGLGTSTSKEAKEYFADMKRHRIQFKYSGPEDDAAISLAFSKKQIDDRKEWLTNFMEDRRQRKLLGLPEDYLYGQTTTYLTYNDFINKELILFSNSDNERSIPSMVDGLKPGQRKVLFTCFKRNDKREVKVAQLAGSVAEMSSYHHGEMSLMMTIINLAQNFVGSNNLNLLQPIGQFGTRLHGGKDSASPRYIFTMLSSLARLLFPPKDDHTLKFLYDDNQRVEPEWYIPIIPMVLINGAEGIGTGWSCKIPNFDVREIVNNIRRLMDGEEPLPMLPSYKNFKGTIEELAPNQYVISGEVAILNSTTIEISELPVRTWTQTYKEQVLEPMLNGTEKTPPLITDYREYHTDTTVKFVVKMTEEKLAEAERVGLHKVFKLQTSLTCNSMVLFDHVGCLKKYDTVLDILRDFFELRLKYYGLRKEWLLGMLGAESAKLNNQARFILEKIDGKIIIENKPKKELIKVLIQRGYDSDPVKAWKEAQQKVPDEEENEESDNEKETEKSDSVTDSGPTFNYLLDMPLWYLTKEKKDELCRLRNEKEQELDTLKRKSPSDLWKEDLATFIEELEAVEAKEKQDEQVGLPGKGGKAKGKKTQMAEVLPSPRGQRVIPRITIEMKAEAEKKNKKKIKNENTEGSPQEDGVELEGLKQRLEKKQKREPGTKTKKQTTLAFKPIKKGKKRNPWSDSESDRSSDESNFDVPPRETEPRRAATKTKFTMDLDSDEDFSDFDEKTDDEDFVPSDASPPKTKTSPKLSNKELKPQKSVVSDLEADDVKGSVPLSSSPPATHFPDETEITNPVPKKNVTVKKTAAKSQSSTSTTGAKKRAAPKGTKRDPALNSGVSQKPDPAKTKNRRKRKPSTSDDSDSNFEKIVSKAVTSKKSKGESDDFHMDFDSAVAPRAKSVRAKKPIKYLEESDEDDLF

Row | IC50 [11] [µM] | Compound | Activity [1] [%] | IC50 [2] [µM] | Activity [3] [%] | IC50 [4] [µM] | Activity [5] | IC50 [6] [µM] | Activity [7] [%] | inhibition (INH) [8] [%] | Activity [9] [%] | Activity [10] | Activity [12] | Activity [13] | Activity [14]
1 | 14 | CCCOC(=O)CCNc1c2ccccc2nc2ccccc12 | 4.6 | 11.6 | 19 | 16.4 | Non-Toxic | 6.3 | 2.9 | >95 | 12 | inactive | – | – | –
2 | – | COC(=O)[C@H](Cc1c[nH]cn1)Nc1c2ccccc2nc2ccccc12 | – | 65.1 | – | 46.1 | – | 34.3 | – | – | – | – | – | – | –
3 | – | CCOC(=O)CCCCCNc1c2ccccc2nc2ccccc12 | – | 25.1 | – | 34.5 | – | 36.3 | – | – | – | – | – | – | –
4 | – | Cn1cc(C[C@H](Nc2c3ccccc3nc3ccccc23)C(=O)O)c2ccccc21 | – | 47 | – | 42.4 | – | 34.1 | – | – | – | – | – | – | –
5 | – | COC(=O)CCCCCCCNc1c2ccccc2nc2ccccc12 | – | 49.8 | – | 62.9 | – | 62.6 | – | – | – | – | – | – | –
6 | – | COC(=O)[C@H](Cc1ccccc1)Nc1c2ccccc2nc2ccccc12 | – | 47.6 | – | 40.6 | – | 25.7 | – | – | – | – | – | – | –
7 | 16 | COc1cc(NS(C)(=O)=O)ccc1Nc1c2ccccc2nc2ccccc12 [AMSACRINE] | 16.1 | 15.4 | – | 13.8 | Toxic | 22.2 | 2.8 | – | – | Active | Active | Active | –
8 | 13 | CCOC(=O)CCNc1c2ccccc2nc2ccccc12 | 3.7 | 12.1 | – | 19.2 | Non-Toxic | 6.15 | 1.2 | >95 | – | inactive | – | – | inactive
9 | – | COC(=O)[C@H](Cc1cn(C)c2ccccc12)Nc1c2ccccc2nc2ccccc12 | – | 56.1 | – | 46.6 | – | 29.5 | – | – | – | – | – | – | –
10 | 16 | CCCOC(=O)CCCNc1c2ccccc2nc2ccccc12 | 12.5 | 16.9 | 29 | 21.8 | Non-Toxic | 19.3 | 3.8 | >95 | 18 | Active | – | – | –
11 | – | CCCOC(=O)CCCCCNc1c2ccccc2nc2ccccc12 | – | 58.8 | – | 75 | – | 72.4 | – | – | – | – | – | – | –
12 | 14 | CCOC(=O)CCCNc1c2ccccc2nc2ccccc12 | 11.7 | 15.8 | – | 11.2 | Non-Toxic | 9.5 | 5.4 | >95 | – | inactive | – | – | inactive
